Screens deposited in PubChem by Johns Hopkins Ion Channel Center.
A selection: hits, their analogues and other compounds. The true share with any hit is near 2.3%.
TRPC6 inh – mouse TRPC6 channel inhibitors, primary screen, cell-based, HEK293, membrane potential dye; B-score at 10 µM; Short transient receptor potential channel 6 (Mus musculus), Q61143; AID 2553, 2010; ACh-evoked depolarization; stronger effect = lower value; 1.1% of 310,000 active;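 active = B-score under library mean minus 3 SD, initial fluorescence not abnormally high, positive integrated signal ratio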;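 note: B-score derived from integrated fluorescence ratio over the kinetic read; more negative B-score means stronger inhibition of depolarization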
TRPC4 PAM – positive allosteric modulators of TRPC4, primary screen, cell-based, mouse TRPC4beta, HEK293 mu-opioid, Fluo-4 calcium; B-score at 10 µM; 0.42% of 310,000 active; DAMGO EC20, Fluo-4 Ca2+ flux; stronger effect = higher value;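 active = B-score of calcium response area above 5 SD of library B-scores, with initial fluorescence ratio within 5 SD of library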
Target sequence (Q9QUQ5 whole entry, looked up): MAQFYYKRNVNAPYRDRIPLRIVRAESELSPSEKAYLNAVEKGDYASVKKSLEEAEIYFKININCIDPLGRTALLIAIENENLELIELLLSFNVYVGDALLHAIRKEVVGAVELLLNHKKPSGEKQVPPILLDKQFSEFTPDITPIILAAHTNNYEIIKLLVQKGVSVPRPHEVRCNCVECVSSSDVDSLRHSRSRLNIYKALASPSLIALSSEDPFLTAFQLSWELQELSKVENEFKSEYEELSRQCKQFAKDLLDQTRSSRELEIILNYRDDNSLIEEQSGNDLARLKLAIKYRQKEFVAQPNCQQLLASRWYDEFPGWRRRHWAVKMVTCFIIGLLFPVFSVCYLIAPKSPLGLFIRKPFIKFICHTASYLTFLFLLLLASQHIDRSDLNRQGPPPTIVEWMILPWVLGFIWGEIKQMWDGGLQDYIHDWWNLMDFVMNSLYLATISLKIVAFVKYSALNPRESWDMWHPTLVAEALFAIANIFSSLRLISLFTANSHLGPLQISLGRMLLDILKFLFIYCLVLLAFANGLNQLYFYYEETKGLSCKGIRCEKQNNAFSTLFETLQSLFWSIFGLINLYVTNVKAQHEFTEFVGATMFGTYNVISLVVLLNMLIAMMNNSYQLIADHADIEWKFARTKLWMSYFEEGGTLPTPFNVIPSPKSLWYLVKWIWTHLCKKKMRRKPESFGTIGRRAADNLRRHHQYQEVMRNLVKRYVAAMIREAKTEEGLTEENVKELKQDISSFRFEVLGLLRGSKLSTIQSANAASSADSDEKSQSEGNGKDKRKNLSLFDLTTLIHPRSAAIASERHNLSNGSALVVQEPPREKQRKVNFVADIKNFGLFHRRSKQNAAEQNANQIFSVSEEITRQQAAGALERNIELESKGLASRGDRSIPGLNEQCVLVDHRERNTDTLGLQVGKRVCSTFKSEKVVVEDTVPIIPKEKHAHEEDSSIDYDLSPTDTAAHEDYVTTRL
TRPC4 block – inhibitors of mouse TRPC4 channel, primary screen, Fluo4 calcium, HEK293 TRPC4beta/mu-opioid cells; Short transient receptor potential channel 4 (Mus musculus), Q9QUQ5; DAMGO-evoked Fluo4 calcium flux; stronger effect = lower value; B-score at 10 µM; 0.39% of 300,000 active;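 active = B-score over 3 SD under the library average, no early fluorescence shift, positive overall ratio signal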
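Assay system: Stable TRPC4beta/mu-opioid receptor HEK293 cells | Reagent: DAMGO in two steps, submaximal then maximal | Compound dosing: Single concentration per test compound | Signal: Fluo4 Ca2+ flux fluorescence | Evaluation: Per-well B score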
TRPC4 act – activators of mouse TRPC4 channel, primary screen, Fluo4 calcium, HEK293 TRPC4beta/mu-opioid cells | Short transient receptor potential channel 4 (Mus musculus), Q9QUQ5 | Fluo4 calcium fluorescence; stronger effect = higher value | B-score at 10 µM | 0.49% of 310,000 active;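 active = B-score above 5 SD of library B-scores, and initial fluorescence ratio not above library mean plus 5 SD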;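 note: positive B-score marks a calcium rise read as TRPC4 activation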
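System – HEK293 cells stably co-expressing mouse TRPC4beta and mu-opioid receptor · Signal – Fluo4 calcium-sensitive dye fluorescence, kinetic, 1 Hz baseline · Benchmarks – buffer (low) and maximal DAMGO (high) · Read-out – B score of integrated fluorescence ratio per well · Incubation – dye loading 45 min room temperature, 110 s kinetic read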
TRPC6 activator – mouse TRPC6 channel activators, primary screen, cell-based, HEK293, membrane potential dye; Short transient receptor potential channel 6 (Mus musculus), Q61143; HEK293-TRPC6 membrane potential dye fluorescence; stronger effect = higher value; B-score at 10 µM; 0.13% of 310,000 active;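 active = B-score of the integrated fluorescence ratio above library mean plus 3 SD, and starting fluorescence ratio within library mean plus 5 SD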;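 note: higher score means more depolarization so channel activation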
TRPC4 spec 2 – mouse TRPC4 off-target activity of TRPC6 inhibitors, second screen; shares compounds with TRPC6 inh; HEK293 TRPC4/MOR, membrane potential dye fluorescence; channel activated by saturating DAMGO dose; inhibition, % at 10 µM; 42% of 920 active; AID 2776;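 active = compounds whose fluorescence signal differed from control wells by over 3 SD, either direction, in both duplicate plates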
TRPC4 spec – mouse TRPC4 modulation by TRPC6 hits, confirmation, selectivity assay for TRPC6 inhibitor project, cell-based, HEK293 TRPC4/mu-opioid, membrane potential dye. shares compounds with TRPC6 inh. membrane potential fluorescence. activity change, negative = inhibition, % at 10 µM. 61% of 920 active;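 active = rise or fall in signal beyond 3 SD of buffer-only wells in both replicate plates, either sign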;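 note: integrated kinetic ratio of fluorescence range over baseline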
HEK293 MPD ctr 2-1 – nonspecific membrane potential effects, parental HEK293, confirmation, counter-screen for TRPC6 inhibitor project, cell-based, second counter screen | parental HEK293 membrane potential dye fluorescence; maximal acetylcholine challenge after compound addition | 31% of 920 active | signal change vs control, % at 10 µM | shares compounds with TRPC6 inh | AID 2779, 2010;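 active = membrane potential signal moving either way by over 3 SD of the maximum-effect control, in both duplicate plates, meaning non-specific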
HEK293 MPD ctr-1 – membrane potential modulation in parental HEK293, confirmation, counter-screen for TRPC6 inhibitor project, cell-based. membrane potential signal change, % at 10 µM. 60% of 920 active. AID 2780, 2010. parental HEK293 membrane potential dye fluorescence. shares compounds with TRPC6 inh;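 active = membrane potential signal shifting up or down by more than 3 SD of buffer-only wells, on both duplicate plates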
HEK293 MPD ctr-2 – parental HEK293 membrane potential modulation, confirmation, counter-screen for TRPC6 modulator project, cell-based; shares compounds with TRPC6 inh; membrane potential dye fluorescence; membrane potential signal change, % at 10 µM; 51% of 2,400 active; AID 488924, 2010;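 active = membrane potential signal moves up or down beyond 5 SD from buffer-only wells, on both duplicate plates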
HEK293 MPD ctr 2-2 – second check of TRPC6 modulator effects in parental HEK293 cells; shares compounds with TRPC6 inh; membrane potential dye fluorescence; after compound, maximal acetylcholine stimulation; inhibition, % at 10 µM; 14% of 2,400 active;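 active = membrane potential signal drops by more than 5 SD from the mean control signal, in both duplicate plates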
TRPC4 ctr mod – TRPC4 modulation by TRPC6 hit compounds, confirmation, selectivity assay for TRPC6 modulator project, cell-based, HEK293 TRPC4/mu-opioid, membrane potential dye, mouse | percent change from control (negative = decrease, positive = increase), % at 10 µM | membrane potential fluorescence | shares compounds with TRPC6 inh | 69% of 2,400 active;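 active = membrane potential signal moved up or down beyond 5 SD of buffer control wells, in both duplicate plates, actives on both sides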
TRPC4/MOR inh 2 – second check of whether TRPC6 modulators also affect mouse TRPC4. shares compounds with TRPC6 inh. HEK293 TRPC4/mu-opioid, membrane potential dye fluorescence; stimulated with maximal-effect DAMGO. inhibition, % at 10 µM. 55% of 2,400 active. AID 488928;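 active = drop in membrane potential signal beyond 5 SD of the control wells in both duplicate plates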;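 note: TRPC4 counter screen for TRPC6 hits run under conditions tuned for TRPC6 not TRPC4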
TRPC6 block conf – mouse TRPC6 channel inhibitors, confirmation, HEK293 cells, membrane potential dye, duplicate; shares compounds with TRPC6 inh; ACh-evoked depolarization; inhibition, % at 10 µM; 43% of 3,300 active; AID 488960, 2010;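 active = fluorescence ratio falls more than 5 SD below the full-stimulation control mean, in both duplicate runs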;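 note: integrated fluorescence ratio of peak minus minimum over baseline after agonist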
TRPC6 act confirm – mouse TRPC6 channel activators, confirmation, HEK293 cells, membrane potential dye, duplicate; activation, % at 10 µM; shares compounds with TRPC6 inh; HEK293-TRPC6 membrane potential dye fluorescence, FDSS; 11% of 2,800 active;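 active = ratio signal rise beyond 5 SD above unstimulated control wells' mean, seen in both duplicate runs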
A number is an active result; ! = repeats disagree.

`CCC(Oc1ccc(Br)cc1)C(=O)N1CCN(c2ncccn2)CC1` (stereo not given) gave TRPC6 inh inactive, TRPC4 PAM inactive, TRPC4 block inactive, TRPC4 act inactive and TRPC6 activator inactive.
`O=[N+]([O-])c1cc(-c2ccc(/C=N\n3cnnc3)o2)cc([N+](=O)[O-])c1` gave TRPC6 inh -6.2, TRPC4 PAM inactive, TRPC4 block inactive, TRPC4 act inactive, TRPC6 activator inactive, HEK293 MPD ctr-2 -234%, HEK293 MPD ctr 2-2 63%, TRPC4 ctr mod -34%, TRPC4/MOR inh 2 42%, TRPC6 block conf inactive and TRPC6 act confirm inactive.
For CC(=O)c1cc(F)c(N2CCN(C(=O)COc3ccc(F)cc3)CC2)cc1C the results were TRPC6 inh -5.7, TRPC4 PAM inactive, TRPC4 block inactive, TRPC4 act inactive, TRPC6 activator inactive, HEK293 MPD ctr-2 inactive, HEK293 MPD ctr 2-2 inactive, TRPC4 ctr mod 10%, TRPC4/MOR inh 2 inactive, TRPC6 block conf inactive and TRPC6 act confirm inactive.
For CCc1ccc(CNc2ccc3c(c2)ncn3C)cc1 the results were TRPC6 inh -6.3, TRPC4 PAM inactive, TRPC4 block inactive, TRPC4 act inactive, TRPC6 activator inactive, HEK293 MPD ctr-2 inactive, HEK293 MPD ctr 2-2 inactive, TRPC4 ctr mod -14%, TRPC4/MOR inh 2 61%, TRPC6 block conf 37% and TRPC6 act confirm inactive.
CC(C)(C)NC(=S)N/N=C\c1ccc(-c2ccc([N+](=O)[O-])cc2)o1 was read as TRPC6 inh inactive, TRPC4 PAM 16, TRPC4 block inactive, TRPC4 act inactive, TRPC6 activator 18, HEK293 MPD ctr-2 inactive, HEK293 MPD ctr 2-2 inactive, TRPC4 ctr mod 51%, TRPC4/MOR inh 2 inactive, TRPC6 block conf inactive and TRPC6 act confirm inactive.
For CC(=O)c1ccc(Nc2cc(C)nc3ccccc23)cc1 the results were TRPC6 inh -6.9, TRPC4 PAM inactive, TRPC4 block inactive, TRPC4 act inactive, TRPC6 activator inactive, HEK293 MPD ctr-2 102%, HEK293 MPD ctr 2-2 144%, TRPC4 ctr mod inactive, TRPC4/MOR inh 2 63%, TRPC6 block conf 84% and TRPC6 act confirm inactive.
Screening Oc1c(C(Nc2ccccn2)c2ccccn2)ccc2cccnc12 (stereo not given) returned TRPC6 inh -6.2, TRPC4 PAM inactive, TRPC4 block inactive, TRPC4 act inactive, TRPC6 activator inactive, HEK293 MPD ctr-2 inactive, HEK293 MPD ctr 2-2 inactive, TRPC4 ctr mod 9.5%, TRPC4/MOR inh 2 inactive, TRPC6 block conf 40% and TRPC6 act confirm inactive.
CCOC(=O)N1CCC(N2Cc3cccc(C(=O)Nc4ccc(CC)cc4)c3C2=O)CC1 was read as TRPC6 inh -7.42, TRPC4 PAM inactive, TRPC4 block inactive, TRPC4 act inactive, TRPC6 activator inactive, TRPC4 spec 2 inactive, TRPC4 spec inactive, HEK293 MPD ctr 2-1 inactive, HEK293 MPD ctr-1 inactive, TRPC6 block conf inactive and TRPC6 act confirm inactive.
For CC1(c2ccccc2)NC(=O)N(CC(=O)Nc2ccc(C(N)=O)cc2)C1=O (stereo not given) the results were TRPC6 inh inactive, TRPC4 PAM inactive, TRPC4 block inactive, TRPC4 act inactive and TRPC6 activator inactive.
CC1CCCCC12NC(=O)N(CC(=O)NCCc1ccccn1)C2=O (stereo not given) was read as TRPC6 inh inactive, TRPC4 PAM inactive, TRPC4 block inactive, TRPC4 act inactive and TRPC6 activator inactive.
Screening CCN(CC)CCC#CC(O)(c1ccccc1)c1ccccc1 returned TRPC6 inh -8.85, TRPC4 PAM inactive, TRPC4 block inactive, TRPC4 act inactive, TRPC6 activator inactive, TRPC4 spec 2 inactive, TRPC4 spec 6.4%, HEK293 MPD ctr 2-1 -9.0%, HEK293 MPD ctr-1 8.6% and TRPC6 block conf 63.1%.
For CCCCCNC(=O)c1c[nH]c2ccc(S(=O)(=O)N3CCC4(CC3)OCCO4)cc2c1=O the results were TRPC6 inh inactive, TRPC4 PAM inactive, TRPC4 block inactive, TRPC4 act inactive and TRPC6 activator inactive.
Screening CCN1CCN(c2cc(C)c3cc(NC(=O)c4cnccn4)ccc3n2)CC1 returned TRPC6 inh -5.9, TRPC4 PAM inactive, TRPC4 block inactive, TRPC4 act inactive, TRPC6 activator inactive, HEK293 MPD ctr-2 inactive, HEK293 MPD ctr 2-2 69%, TRPC4 ctr mod 11%, TRPC4/MOR inh 2 29%, TRPC6 block conf inactive and TRPC6 act confirm inactive.
